Published values of several laboratories.
Protocols differ between the studies behind these lines.

Cn1cc2c3c1C(=O)C(N)=CC3=NCC2 — CC50 (HCT-116; cell growth or viability, MTT; 72 h): 2000 nM
Cn1c2cccc(=O)c-2nc2ccccc21 — Papp (PAMPA; 40 µM, 5 h, pH 7.4): 8.6 ×10⁻⁶ cm/s
C#CCN(C)CCCCCCOCc1ccc(CN(C)c2c3c(nc4ccccc24)CCCC3)cc1 — AUC(0-inf) (male Sprague-Dawley rat, plasma; intravenous, 1 mg/kg): 0.17 µg·h/mL
C[C@]12CC[C@H]3[C@@H](CC=C4CC(O)CC[C@@]43CO)[C@@H]1CCC2O (some centres unmarked) — AUC (rat, plasma; intravenous, 1 mg/kg): 0.167 µg·h/mL
CC(=O)c1c([O-])cc(C)oc1=O.[Na+] — AUC(0-t) (rat, serum; oral, 200 mg/kg): 3190 µg·h/mL
[2H]C([2H])([18F])[C@]([2H])(N)C(=O)O — tracer uptake (U-87 MG; bone; 110 min, tumour-bearing): 1.73 %ID/g
COCC1=N[C@@]2(O)[C@H](C(=O)N(C)OC)[C@@H](c3ccccc3)[C@]3(c4ccc(OC)cc4)Oc4cc(OC)cc(OC)c4[C@]23N1 — Papp (PAMPA; 50 µM, 30 min, pH 7.4): 783 ×10⁻⁶ cm/s
Cn1cc2c3c1C(=O)C(N)=CC3=[N+](C)CC2 — CC50 (HCT-116; cell growth or viability, MTT; 72 h): 1000 nM
